In ChEMBL document CHEMBL1126202, “Dual-action penems and carbapenems” (J Med Chem, 1992):

Key:
[1] = Stability in pH 7.4 phosphate buffer at 37 degree C.; assay type: physicochemical
Procedure, shortened: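 Compounds were held in pH 7.4 phosphate buffer at 37 °C and monitored by reverse-phase HPLC on a PRP-1 column with UV detection at 275–286 nm. The mobile phase was 0.01 M tetradecyltrimethylammonium bromide in pH 8.2 phosphate/acetonitrile. Product-peak decline was followed to at least 50%, and half-life was taken from semilogarithmic plots.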

Clostridioides difficile = assay: In vitro antibacterial activity against Clostridium difficile 651; assay type: functional
Bacteroides fragilis = assay: In vitro antibacterial activity against bacteroides fragilis S2; assay type: functional
Procedure, shortened: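 Anaerobic MIC, run in microtiter plates in Schaedler's broth supplemented with coenzyme I and hemin. Incubated in an oxygen-free hydrogen–carbon dioxide atmosphere.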

Enterobacter cloacae = assay: In vitro antibacterial activity against enterobacter cloacae P99 (constitutive beta-lactamase producer); assay type: functional
Procedure, shortened: (§1)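 MIC was determined by agar dilution on Mueller-Hinton agar. Serial 2-fold aqueous dilutions were diluted 10-fold in agar to give final concentrations of 128 to 0.0156 μg/mL. Plates were inoculated by Steers replicator with overnight broth cultures diluted 100-fold.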

Klebsiella pneumoniae = assay: In vitro antibacterial activity against klebsiella pneumoniae A; assay type: functional
Procedure, shortened: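 Agar-dilution MIC on Mueller-Hinton agar. Serial 2-fold dilutions were made in water, giving final agar concentrations of 128 to 0.0156 μg/mL. Inoculum was an overnight broth culture diluted 100-fold, applied with a multipoint replicator.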

Pseudomonas aeruginosa [2] = assay: In vitro antibacterial activity against Ps. aeruginosa 18SH (constitutive beta-lactamase producer); assay type: functional; procedure, shortened: as §1
Staphylococcus aureus [3] = assay: Minimum inhibitory concentration to the Penicillin G binding to Staphylococcus aureus ATCC 29213 PBPs
[4] = target: T1, Penicillin-binding protein 2b (Staphylococcus aureus) (UniProt Q9XDB3); assay: Concentration inhibiting [14C]- Penicillin G binding to Staphylococcus aureus ATCC 29213 Penicillin binding protein 3, 75 kDa
T1 sequence (whole entry): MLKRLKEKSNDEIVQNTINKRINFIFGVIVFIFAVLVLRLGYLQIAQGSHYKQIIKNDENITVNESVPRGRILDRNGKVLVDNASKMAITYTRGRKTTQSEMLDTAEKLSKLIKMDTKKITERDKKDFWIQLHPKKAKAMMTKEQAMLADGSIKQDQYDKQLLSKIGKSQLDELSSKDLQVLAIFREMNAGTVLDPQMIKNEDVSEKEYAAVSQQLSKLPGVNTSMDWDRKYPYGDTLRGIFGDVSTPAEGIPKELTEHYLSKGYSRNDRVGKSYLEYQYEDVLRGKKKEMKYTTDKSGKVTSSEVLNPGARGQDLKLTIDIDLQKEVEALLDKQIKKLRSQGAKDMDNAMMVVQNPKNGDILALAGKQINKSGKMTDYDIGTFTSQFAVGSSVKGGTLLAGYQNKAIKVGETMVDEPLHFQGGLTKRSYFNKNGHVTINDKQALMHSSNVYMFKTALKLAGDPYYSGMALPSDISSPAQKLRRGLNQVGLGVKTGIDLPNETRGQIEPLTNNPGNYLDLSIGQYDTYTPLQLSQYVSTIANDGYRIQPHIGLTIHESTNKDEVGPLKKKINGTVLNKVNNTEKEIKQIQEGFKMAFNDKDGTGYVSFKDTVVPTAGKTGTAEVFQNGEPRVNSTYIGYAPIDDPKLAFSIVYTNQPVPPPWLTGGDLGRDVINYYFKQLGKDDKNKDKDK

Escherichia coli [5] = assay: Minimum inhibitory concentration inhibiting [14C]- Penicillin G binding to Escherichia coli UB1005 PBPs
Proteus vulgaris [6] = assay: In vitro antibacterial activity against proteus vulgaris ATCC 6380 (constitutive beta-lactamase producer); assay type: functional
Procedure, shortened: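 Proteus MICs were determined by agar dilution on Mueller-Hinton agar containing 3% agar. Serial 2-fold dilutions gave final concentrations of 128 to 0.0156 μg/mL. Plates were replicator-inoculated with 100-fold-diluted overnight broth cultures.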

Staphylococcus aureus [7] = assay: In vitro antibacterial activity against Staphylococcus aureus 753 (constitutive beta-lactamase producer); assay type: functional
Procedure, shortened: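 MIC by agar dilution on Mueller-Hinton agar. Compounds were serially 2-fold diluted in water, final 128 to 0.0156 μg/mL in agar. Inoculum: overnight broth culture diluted 100-fold, applied with a Steers replicator.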

Serratia marcescens = assay: In vitro antibacterial activity against serratia marcescens SM (constitutive beta-lactamase producer); assay type: functional; procedure, shortened: as §1
Streptococcus pneumoniae = assay: In vitro antibacterial activity against streptococcus pneumoniae 6301; assay type: functional
Procedure, shortened: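 Streptococcal MICs were determined by agar dilution on brain heart infusion agar supplemented with 20 units/mL bovine liver catalase. Final concentrations were 128 to 0.0156 μg/mL from 2-fold dilutions. Inocula were overnight broth cultures diluted 100-fold, applied by Steers replicator.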

Citrobacter freundii [8] = assay: In vitro antibacterial activity against citrobacter freundii BS-16 (constitutive beta-lactamase producer); assay type: functional; procedure, shortened: as §1
Escherichia coli [9] = assay: Effect on replication DNA biosynthesis in Escherichia coli H560 (permeabilised cells).; assay type: functional, organism-based
Procedure, shortened: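 Toluene-permeabilized E. coli H560 cells were used. Replicative DNA synthesis was measured as ATP-dependent [3H]thymidine incorporation into trichloroacetic acid-insoluble material. IC50 is the concentration giving 50% inhibition.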

Escherichia coli [10] = assay: In vitro antibacterial activity against Escherichia coli UB1005 (nalidixic acid-resistant strain); assay type: functional; procedure, shortened: as §1
[11] = target: Penicillin-binding protein 1A (Escherichia coli K-12) (UniProt P02918); assay: Concentration inhibiting [14C]- Penicillin G binding to Escherichia coli UB1005 PBP1a (penicillin binding protein) 90 kDa
Pseudomonas aeruginosa [12] = assay: In vitro antibacterial activity against Pseudomonas aeruginosa 18SH (constitutive beta-lactamase producer); assay type: functional; procedure, shortened: as §1
Staphylococcus aureus [13] = assay: Minimum inhibitory concentration to the Penicillin G binding to Staphylococcus aureus ATCC 29213 Penicillin binding protein
[14] = target: Penicillin-binding protein 4 (Staphylococcus aureus) (UniProt P72355); assay: Concentration inhibiting [14C]- Penicillin G binding to Staphylococcus aureus ATCC 29213 Penicillin binding protein 4 41 kDa
Escherichia coli [15] = assay: Minimum inhibitory concentration of the Penicillin G binding to Escherichia coli UB1005 PBPs.
Citrobacter freundii [16] = assay: In vitro antibacterial activity against Citrobacter freundii BS-16 (constitutive beta-lactamase producer); assay type: functional; procedure, shortened: as §1
Staphylococcus aureus [17] = assay: Minimum inhibitory concentration to the compound inhibiting [14C]- Penicillin G binding to Staphylococcus aureus ATCC 29213 Penicillin binding protein
Proteus vulgaris [18] = assay: In vitro antibacterial activity against Proteus vulgaris ATCC 6380 (constitutive beta-lactamase producer); assay type: functional
Procedure, shortened: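 Proteus MICs were determined by agar dilution on Mueller-Hinton agar containing 3% agar. Plates were replicator-inoculated with 100-fold-diluted overnight broth cultures.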

Sequence of Penicillin-binding protein 1A (Escherichia coli K-12) (P02918 whole entry, looked up): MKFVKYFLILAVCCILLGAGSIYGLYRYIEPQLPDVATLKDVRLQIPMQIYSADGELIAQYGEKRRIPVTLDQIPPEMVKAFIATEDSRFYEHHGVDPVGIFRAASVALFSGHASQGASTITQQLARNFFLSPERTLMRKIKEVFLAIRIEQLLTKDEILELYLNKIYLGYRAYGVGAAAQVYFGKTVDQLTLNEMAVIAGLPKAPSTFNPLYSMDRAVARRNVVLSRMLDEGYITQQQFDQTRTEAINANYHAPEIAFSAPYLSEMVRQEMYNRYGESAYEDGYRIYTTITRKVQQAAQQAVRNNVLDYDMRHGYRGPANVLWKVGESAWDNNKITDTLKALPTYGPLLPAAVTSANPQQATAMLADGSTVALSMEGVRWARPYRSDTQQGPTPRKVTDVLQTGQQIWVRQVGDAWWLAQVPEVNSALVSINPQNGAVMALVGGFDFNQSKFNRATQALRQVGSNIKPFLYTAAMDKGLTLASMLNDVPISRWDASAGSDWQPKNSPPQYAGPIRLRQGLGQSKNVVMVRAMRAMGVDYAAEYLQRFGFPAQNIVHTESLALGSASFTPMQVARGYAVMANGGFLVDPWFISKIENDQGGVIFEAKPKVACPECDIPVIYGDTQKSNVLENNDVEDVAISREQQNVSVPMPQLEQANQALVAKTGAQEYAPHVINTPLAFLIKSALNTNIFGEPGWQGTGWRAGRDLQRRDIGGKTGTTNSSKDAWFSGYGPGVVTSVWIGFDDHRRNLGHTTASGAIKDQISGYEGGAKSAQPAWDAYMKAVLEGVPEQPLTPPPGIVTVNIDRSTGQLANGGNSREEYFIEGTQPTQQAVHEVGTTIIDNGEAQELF

Row | SMILES | MIC (Clostridioides difficile) [µg/mL] | MIC (Bacteroides fragilis) [µg/mL] | MIC (Enterobacter cloacae) [µg/mL] | MIC (Klebsiella pneumoniae) [µg/mL] | IC90 [4] [µg/mL] | MIC (Proteus vulgaris [6]) [µg/mL] | MIC (Staphylococcus aureus [7]) [µg/mL] | MIC (Serratia marcescens) [µg/mL] | MIC (Streptococcus pneumoniae) [µg/mL] | MIC (Citrobacter freundii [8]) [µg/mL] | IC50 (Escherichia coli [9]) [µg/mL] | MIC (Escherichia coli [10]) [µg/mL] | IC90 [11] [µg/mL] | MIC (Pseudomonas aeruginosa [12]) [µg/mL] | further results
1 | C[C@@H](O)[C@H]1C(=O)N2C(C(=O)[O-])=C(COC(=O)c3cn(CCF)c4c(F)c(N5CCN(C)CC5)c(F)cc4c3=O)S[C@H]12.[Na+] | 0.5 | < 0.125 | 0.5 | 0.5 | 0.5 | 0.25 | 2 | 0.5 | < 0.0156 | 0.5 | 4.7 | 2 | 2 | – | half-life [1]: 52 h; MIC (Pseudomonas aeruginosa [2]): 4 µg/mL; MIC (Staphylococcus aureus [3]): 0.125 µg/mL; MIC (Escherichia coli [5]): 2 µg/mL
2 | C[C@@H](O)[C@H]1C(=O)N2C(C(=O)[O-])=C(COC(=O)N3CCN(c4cc5c(cc4F)c(=O)c(C(=O)O)cn5C4CC4)CC3)S[C@H]12.[Na+] | 4 | 16 | 0.0625 | 0.25 | – | 0.0625 | 4 | 0.25 | 0.0313 | 0.125 | 3 | 4 | 2 | 1 | MIC (Staphylococcus aureus [13]): 0.25 µg/mL; IC90 [14]: 2 µg/mL; MIC (Escherichia coli [15]): 4 µg/mL
3 | C[C@@H](O)[C@H]1C(=O)N2C(C(=O)[O-])=C(CO)S[C@H]12.[Na+] | – | – | – | – | 10 | – | – | – | – | – | – | – | – | 8 | MIC (Citrobacter freundii [16]): 4 µg/mL; MIC (Staphylococcus aureus [17]): 0.25 µg/mL; MIC (Proteus vulgaris [18]): 8 µg/mL
